Calls of active or inactive are those of the source.
Assays:
[1] = target: T1, Neuropeptide FF receptor 1 (Homo sapiens, UniProt Q9GZQ6); assay: Agonist activity at human NPFF1 receptor expressed in cells assessed as beta-galactosidase levels after 5 days; assay type: functional, cell-based
In short: (§1)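 Functional R-SAT assay at human NPFF1 and NPFF2 receptors in agonist mode. Dose-response curves were built from seven concentrations, each tested in triplicate. Values are mean ± SEM of at least three independent experiments.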

[2] = target: T2, Neuropeptide FF receptor 2 (Homo sapiens, UniProt Q9Y5X5); assay: Agonist activity at human NPFF2 receptor expressed in cells assessed as beta-galactosidase levels after 5 days; assay type: functional, cell-based; in short: as §1
T2 sequence (Q9Y5X5 whole entry): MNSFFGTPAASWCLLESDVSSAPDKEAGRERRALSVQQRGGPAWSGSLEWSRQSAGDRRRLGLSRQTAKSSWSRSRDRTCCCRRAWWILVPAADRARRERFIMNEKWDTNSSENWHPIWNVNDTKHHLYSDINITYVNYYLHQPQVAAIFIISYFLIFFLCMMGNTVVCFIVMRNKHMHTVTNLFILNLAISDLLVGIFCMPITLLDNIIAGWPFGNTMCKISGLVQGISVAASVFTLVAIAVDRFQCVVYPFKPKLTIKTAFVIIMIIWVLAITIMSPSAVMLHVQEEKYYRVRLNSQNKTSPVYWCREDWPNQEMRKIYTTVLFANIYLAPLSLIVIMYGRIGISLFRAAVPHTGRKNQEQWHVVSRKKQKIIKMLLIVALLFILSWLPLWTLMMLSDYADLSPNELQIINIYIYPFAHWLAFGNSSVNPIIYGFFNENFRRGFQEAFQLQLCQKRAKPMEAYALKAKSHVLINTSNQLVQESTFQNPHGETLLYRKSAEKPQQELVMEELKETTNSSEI

[3] = target: T1, Neuropeptide FF receptor 1; assay: Agonist activity at human NPFF1 receptor expressed in cells assessed as beta-galactosidase levels at […] after 5 days; assay type: functional, cell-based
[4] = target: T2, Neuropeptide FF receptor 2; assay: Agonist activity at human NPFF2 receptor expressed in cells assessed as beta-galactosidase levels at […] after 5 days; assay type: functional, cell-based
[5] = target: T2, Neuropeptide FF receptor 2; assay: Agonist activity at human NPFF2 receptor expressed in HEK293T cells assessed as inhibition of PGE2-induced cAMP release; details: HEK-293T
Rattus norvegicus [6] = assay: Antiinflammatory activity in ip dosed Sprague-Dawley rat assessed as inhibition of carrageenan-induced paw edema; assay type: functional, organism-based
[7] = target: T1, Neuropeptide FF receptor 1; assay: Agonist activity at human NPFF1 receptor expressed in HEK293T cells assessed as inhibition of PGE2-induced cAMP release; design: Activity: scale not given: the % may be the effect or the level left; details: HEK-293T
Rattus norvegicus [8] = assay: Antiallodynic activity in Sprague-Dawley rat Kim-Chung model of neuropathic pain assessed mechanical-stimuli induced paw withdrawal threshold at 30 mg/kg; assay type: functional, organism-based; design: dose 30 mg/kg
In short: (§2)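 Rats underwent spinal nerve ligation (SNL), with sham-operated rats also used. Tactile allodynia was defined as a significant reduction in paw withdrawal threshold to mechanical stimuli.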

Rattus norvegicus [9] = assay: Antiinflammatory activity in ip dosed Sprague-Dawley rat assessed as inhibition of carrageenan-induced thermal hypersensitivity by hotplate test; assay type: functional, organism-based
In short: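 Acute inflammatory pain was produced in rats by carrageenan. Thermal hypersensitivity was measured by hot plate test on a metal plate held at 52 °C.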

Rattus norvegicus [10] = organism: Rattus norvegicus; assay: Antiallodynic activity in Sprague-Dawley rat Kim-Chung model of neuropathic pain assessed mechanical-stimuli induced paw withdrawal threshold in presence of […]-antagonist dansyl-PQR-amide; assay type: functional, organism-based
In short: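 Rats with spinal nerve ligation, plus sham-operated rats. Tactile allodynia was scored as a significant reduction in paw withdrawal threshold. The selective NPFF1 antagonist dansylPQRamide was given at 30 mg/kg ip alongside the test agonist, with systemic dosing.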

[11] = Activity at alpha-adrenergic receptor
Rattus norvegicus [12] = assay: Antiallodynic activity in Sprague-Dawley rat Kim-Chung model of neuropathic pain assessed mechanical-stimuli induced paw withdrawal threshold at 10 mg/kg; assay type: functional, organism-based; design: dose 10 mg/kg; in short: as §2
[13] = target: T1, Neuropeptide FF receptor 1; assay: Antagonist activity at human NPFF1 receptor expressed in HEK293T cells assessed as inhibition of PGE2-induced cAMP release; assay type: functional, cell-based; details: HEK-293T
[14] = Clearance in rat liver microsomes; assay type: ADME, Microsome
In short: (§3)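 Stability was measured in human and in rat liver microsomes. Clearance is reported in μL/(min·mg) and related to liver blood flow.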

[15] = Distribution coefficient, log D of the compound; assay type: physicochemical; details: octanol/water
[16] = Lipophilicity, log P of the compound; assay type: physicochemical; details: octanol/water
[17] = Clearance in human liver microsomes; assay type: ADME, Microsome; in short: as §3
[18] = Oral bioavailability in Sprague-Dawley rat; assay type: ADME, organism-based; details: in vivo
[19] = Dissociation constant, pKa of the compound; assay type: physicochemical
[20] = Half life in Sprague-Dawley rat; assay type: ADME, organism-based; details: in vivo
Rattus norvegicus [21] = organism: Rattus norvegicus; assay: Antiallodynic activity in Sprague-Dawley rat Kim-Chung model of neuropathic pain assessed mechanical-stimuli induced paw withdrawal threshold; assay type: functional, organism-based; in short: as §2

T1 sequence (Q9GZQ6 whole entry): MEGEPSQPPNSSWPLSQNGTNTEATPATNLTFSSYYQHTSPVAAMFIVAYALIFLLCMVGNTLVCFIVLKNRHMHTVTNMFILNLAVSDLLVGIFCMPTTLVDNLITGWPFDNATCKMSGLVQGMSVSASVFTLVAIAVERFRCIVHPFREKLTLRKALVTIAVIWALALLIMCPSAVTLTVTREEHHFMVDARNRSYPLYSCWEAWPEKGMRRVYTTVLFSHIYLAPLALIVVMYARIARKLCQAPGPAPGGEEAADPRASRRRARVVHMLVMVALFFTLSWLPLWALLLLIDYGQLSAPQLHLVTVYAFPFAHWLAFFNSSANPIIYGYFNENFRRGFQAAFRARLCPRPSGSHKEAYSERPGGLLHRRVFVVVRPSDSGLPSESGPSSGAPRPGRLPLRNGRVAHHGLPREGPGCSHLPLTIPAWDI

Row | SMILES | EC50 [1] [nM] | EC50 [2] [nM] | Efficacy [3] | Efficacy [4] [%] | further results
1 | Cc1ccccc1-c1ccc(/C=N/NC(=N)N)o1 | 79.4 | 100 | 55% | 90 | 
2 | N=C(N)N/N=C/c1ccc(Cl)c(C(F)(F)F)c1 | > 3160 |  | 46% | 114 | Efficacy [5]: 89%; Activity (Rattus norvegicus [6]): inactive; Activity [7]: 42%; Activity (Rattus norvegicus [8]): Active; Activity (Rattus norvegicus [9]): Dose-dependent effect
3 | N=C(N)N/N=C(\c1ccccc1)c1ccc(Cl)c(Cl)c1 | 794 | 794 | 46% | 63 | 
4 | C/C(=N\NC(=N)N)c1ccc(Cl)c(C(F)(F)F)c1 |  | 398 | inactive | 66 | 
5 | CN(C)c1cccc2c(S(=O)(=O)N3CCC[C@H]3C(=O)N[C@@H](CCC(N)=O)C(=O)N[C@@H](CCCNC(=N)N)C(N)=O)cccc12 |  |  |  |  | Activity (Rattus norvegicus [10]): Active
6 | N=C(N)N/N=C/c1ccc(Cl)c(Cl)c1 |  |  | 18% | 68 | Activity [11]: inactive; Activity (Rattus norvegicus [6]): inactive; Activity (Rattus norvegicus [12]): Active; Activity [13]: inactive; Activity (Rattus norvegicus [9]): Dose-dependent effect
7 | N=C(N)N/N=C/c1ccc(-c2ccccc2C(F)(F)F)s1 | 126 | 158 | 44% | 55 | 
8 | N=C(N)N/N=C/c1c(Cl)cccc1Cl |  |  |  |  | Activity [3]: inactive; Activity [4]: inactive
9 | NC(N)=N/N=C/c1ccc(Cl)c(Cl)c1 |  | 1000 |  |  | microsomal CLint [14]: 18 µL/min/mg; logD [15]: 1.8; logP [16]: 2.8; microsomal CLint [17]: 26 µL/min/mg; bioavailability [18]: 43%; pKa [19]: 8.4; half-life [20]: 2.5 h
10 | N=C(N)N/N=C/c1ccc(Br)c(Br)c1 |  |  | inactive | 90 | 
11 | C/C(=N\N=C(N)N)c1ccc(Cl)c(Cl)c1 |  | 501 | inactive | 64 | 
12 | CC(C)c1ccccc1-c1ccc(/C=N/NC(=N)N)o1 | 158 | 200 | 62% | 70 | 
13 | N=C(N)N/N=C/c1ccc(-c2ccccc2C(F)(F)F)o1 | 39.8 | 100 | 55% | 73 | Efficacy [5]: 114%; Efficacy [7]: 93%; Activity (Rattus norvegicus [21]): inactive
14 | Cn1c(/C=N/NC(=N)N)ccc1-c1ccccc1C(F)(F)F | 316 | 126 | 36% | 72 | 
15 | CCCCCNC(=N)N/N=C/c1c[nH]c2ccc(OC)cc12 |  |  |  |  | Activity [3]: inactive; Activity [4]: inactive

— ChEMBL document CHEMBL1154595, “Discovery of selective nonpeptidergic neuropeptide FF2 receptor agonists” (J Med Chem, 2009)
